Cytotoxicity data for 96 compounds are collected here from ChEMBL document CHEMBL4513216, “Probing the Open Global Health Chemical Diversity Library for Multistage-Active Starting Points for Next-Generation Antimalarials” (ACS Infect Dis, 2020).

The data set can be described thus: Toxicity liver stage against HepG2, at 10uM. Also noted: test concentration 10 uM, cell line HepG2-A16-CD81EGFP. Format: cell-based. The following applies: human, HepG2-A16-CD81EGFP cells; read-out: INHIBITION
The method in brief: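 Uninfected HepG2-A16-CD81EGFP cells, 3 × 10^3 per well, 1536-well, plated on prespotted compound at 10 μM final, parasite-free screening media added to match infected plates; puromycin 10 μM positive, DMSO 0.5% negative; run in parallel with 48 h PbLuc assay at 37 °C, 5% CO2; viability by CellTiter-Glo luminescence, normalized to controls.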
Take `CCc1noc(-c2cccc(OCC(=O)NC(C)C)c2)n1`: the cytotoxicity at 10 µM is -6.53%.

With `O=C1COc2cc(S(=O)(=O)NCCC3=CCCCC3)c(Cl)cc2N1`, the cytotoxicity at 10 µM was 18.6%.

`CCCS(=O)(=O)N1CC(=O)N(CCCc2ccccc2)CC(O)C1` (stereo unspecified): the cytotoxicity at 10 µM was -17%.

In the case of `O=C(c1cc(C2CC2)on1)N1CCC(Oc2ncccc2Cl)CC1`, the cytotoxicity at 10 µM was 5.37%.

In the case of `CNC(=O)CS(=O)(=O)C1CCN(S(=O)(=O)c2cccnc2)CC1`, the cytotoxicity at 10 µM is -1.68%.

Take `CC1N(CC2CC2)C(=O)COC12CCN(C(=O)c1ccncc1)CC2` (stereo unspecified): the cytotoxicity at 10 µM was -13.7%.

On to `COc1cccc(CNC(=O)c2nc3c(o2)CN(C(=O)N(C)C)C3)c1`, for which the cytotoxicity at 10 µM is -1.68%.

On to `COc1ccccc1CCNC(=O)CC1(Cn2cnnn2)CCCCC1`, for which the cytotoxicity at 10 µM was determined as 11.3%.

Regarding `O=C(Nc1ccccc1)C1=CC2(CCNCC2)c2ccccc21`, the cytotoxicity at 10 µM stood at 1.54%.

As for `CN(Cc1ccccn1)C(=O)[C@]12COC[C@H]1CN(Cc1cnn(C)c1)C2`, the cytotoxicity at 10 µM is -9.74%.

`O=C(c1ccccn1)N1Cc2ccccc2OC2(CCOCC2)C1`: the cytotoxicity at 10 µM is -12.9%.

For the compound `Cc1nc(C(=O)N(C)[C@@H]2CCC[C@@H](Oc3ccccc3)[C@@H]2O)co1`, the cytotoxicity at 10 µM is -22.6%.

On to `CC(C)S(=O)(=O)N1CCC(c2cc3n(n2)[C@@H](C(F)(F)F)C[C@@H](C)N3)CC1`, for which the cytotoxicity at 10 µM was -13.5%.

Regarding `CSCC[C@@H]1CN2CCC[C@H]2CN1Cc1cn(C)nc1C`, the cytotoxicity at 10 µM was -11.3%.

On to `COCC(=O)N1CCCCC1c1ccnc(Nc2ncc(C)s2)n1` (stereo unspecified), for which the cytotoxicity at 10 µM is -10.6%.

With `CS(=O)(=O)c1snnc1C1CCN(Cc2cccnc2)CC1`, the cytotoxicity at 10 µM is -11.2%.

In the case of `COc1ccc(-n2cc(CNC(=O)c3ccc[nH]3)nn2)cc1`, the cytotoxicity at 10 µM is -10.9%.

On to `Clc1cc(Cl)cc(CN2CCC(NCc3ncc[nH]3)CC2)c1`, for which the cytotoxicity at 10 µM came out at 18.4%.

On to `Fc1cc(CCNc2ccc3nccn3n2)c2c(c1)COCO2`, for which the cytotoxicity at 10 µM is 17.2%.

For `O=C(NCc1ccc(-n2cncn2)nc1)c1cnccn1`, the cytotoxicity at 10 µM is -5.18%.

Take `COc1ccc(S(=O)(=O)C(F)(F)F)cc1NC(=O)CSCC#N`: the cytotoxicity at 10 µM was -2.72%.

With `Cn1cc(NC(=O)N2CCN(Cc3cscn3)CC2)ccc1=O`, the cytotoxicity at 10 µM came to 3.67%.

Consider `OC(CN1CC(n2cccn2)C1)c1ccc2c(c1)OCCO2` (stereo unspecified), for which the cytotoxicity at 10 µM was -19%.

With `CCN(CC1CN(Cc2cccnc2)CCO1)c1cccnn1` (stereo unspecified), the cytotoxicity at 10 µM was -14%.

For `Clc1cnccc1N1CCC(OC2CCOCC2)CC1`, the cytotoxicity at 10 µM was -0.439%.

As for `c1ccc(-c2nc(CNC3CCCN(c4cccnn4)C3)no2)cc1` (stereo unspecified), the cytotoxicity at 10 µM was 15.9%.

Take `CN(Cc1ccc(F)cc1)C(=O)CN1CCCCC1Cn1cncn1` (stereo unspecified): the cytotoxicity at 10 µM worked out at 0.108%.

In the case of `O=C(C1CCCC1)N1CCC2(CC1)OCCO2`, the cytotoxicity at 10 µM amounted to 2.53%.

`COc1ccc(CNC(=O)NCc2nc(C)c(C)s2)cn1`: the cytotoxicity at 10 µM was 8.73%.

For `CCN(Cc1ccoc1)C(=O)NC1CCN(CC2CCCC2)CC1`, the cytotoxicity at 10 µM is -6.11%.

On to `CC(=O)N(C)CC(=O)NCC1(c2cccc(C)c2)CCCC1`, for which the cytotoxicity at 10 µM was -2.37%.

Take `CCN(Cc1ccoc1)C(=O)c1cc2c(c(S(N)(=O)=O)c1)CCC2`: the cytotoxicity at 10 µM is -4.97%.

`COCCS(=O)(=O)NC(C)c1cccc(C)c1C` (stereo unspecified): the cytotoxicity at 10 µM is 6.13%.

On to `Cn1cc(CCNC(=O)C2(c3cccc(Cl)c3)CC2)cn1`, for which the cytotoxicity at 10 µM amounted to 0.33%.

For the compound `CC(NC(=O)N1CCNC(=O)CC1)c1ccc(C(F)(F)F)cc1` (stereo unspecified), the cytotoxicity at 10 µM is 13.7%.

Consider `COCCC(C)NC(=O)N1CCSC(C)(C)C1` (stereo unspecified), for which the cytotoxicity at 10 µM is -3.94%.

Regarding `CC(C)OCCCNC(=O)NCc1cccc(-n2ccnc2)c1`, the cytotoxicity at 10 µM amounted to 18.5%.

As for `NC(=O)C1CCCN1Cc1ccccc1NC(=O)CC(F)(F)F` (stereo unspecified), the cytotoxicity at 10 µM turned out to be 13.1%.

In the case of `COCC(C)NC(=O)CCCn1cnc2ccccc2c1=O` (stereo unspecified), the cytotoxicity at 10 µM came to 8.43%.

In the case of `CCc1cnc(CCNS(C)(=O)=O)s1`, the cytotoxicity at 10 µM is 2.17%.

Turning to `CN(C(=O)c1cccc(C(=O)NS(C)(=O)=O)c1)c1ccccc1`, the cytotoxicity at 10 µM is -2.35%.

With `COCC1CC2(CCN(Cc3ccoc3)CC2)CN1Cc1ccccn1` (stereo unspecified), the cytotoxicity at 10 µM is -98.8%.

Consider `O=C(c1cccnc1)N1CCO[C@@H]2CNC[C@@H]21`, for which the cytotoxicity at 10 µM was -103%.

Consider `O=C(c1cnccn1)N1CCc2ncc(CN3CCOCC3)n2CC1`, for which the cytotoxicity at 10 µM is -77%.

`CCOC[C@@H]1CCC[C@@]12CN(Cc1cccnc1)CCO2`: the cytotoxicity at 10 µM was -65.7%.

Turning to `O=C(c1cccs1)N1CCC2(CC1)CN(c1cncnc1)C(=O)CO2`, the cytotoxicity at 10 µM was -67.7%.

Take `Cc1cc(C(=O)N2CC[C@H]3C[C@H](c4ccncn4)O[C@@H]3C2)c(C)[nH]1`: the cytotoxicity at 10 µM was -70.1%.

Take `Cc1ccc(CN2CCCC3(CCN(S(=O)(=O)N(C)C)C3)C2)o1` (stereo unspecified): the cytotoxicity at 10 µM turned out to be 7.49%.

As for `Cc1nn(CC(=O)O)c(C)c1NS(=O)(=O)c1cc2ccccc2s1`, the cytotoxicity at 10 µM is -7.07%.

As to `COc1ccccc1OCCn1c(C)c(C)oc1=O`, the cytotoxicity at 10 µM is -3.05%.

In the case of `Cn1cc(CN2CCC(Cn3cc(-c4ccccc4)nn3)CC2)cn1`, the cytotoxicity at 10 µM turned out to be 9.47%.

For the compound `c1ccc(-c2nc3c(c(NCc4n[nH]c5c4CCC5)n2)CCNC3)cc1`, the cytotoxicity at 10 µM is -12.8%.

Regarding `Cc1cc(N2CCCN(Cc3ccc(C)o3)CC2)ccn1`, the cytotoxicity at 10 µM is -5.51%.

Take `Cc1nc(C2CCCNC2)cc(N(Cc2nccn2C)C2CC2)n1` (stereo unspecified): the cytotoxicity at 10 µM was -3.42%.

For `CN(CCc1cnn(C)c1)C(=O)C(c1ccccc1F)N(C)C` (stereo unspecified), the cytotoxicity at 10 µM came out at 3.11%.

In the case of `O=C(NCCCO)c1cnc(-c2ccccc2)nc1O`, the cytotoxicity at 10 µM is -7.11%.

For the compound `c1ccc(Oc2nccc3occc23)c(CN2CCCCC2)c1`, the cytotoxicity at 10 µM is -10.1%.

As to `CCNc1ncc(C(=O)NC(CC)c2ccnn2C)cn1` (stereo unspecified), the cytotoxicity at 10 µM was -2.4%.

On to `OCc1ccc(CN2CCC(n3cc(C4CCCCC4)nn3)CC2)o1`, for which the cytotoxicity at 10 µM came to 1.02%.

Consider `Cn1c(N2CCOCC2)nc2cc(C(=O)NCc3cccnc3)ccc21`, for which the cytotoxicity at 10 µM turned out to be 0.678%.

In the case of `Nc1nc2c(c(N3CCCC(CN4CCCC4=O)C3)n1)CCNCC2` (stereo unspecified), the cytotoxicity at 10 µM came out at 14.6%.

Consider `CC(C)(O)CCc1cccc(C(=O)N[C@H](C(N)=O)c2ccccc2)c1`, for which the cytotoxicity at 10 µM is -4.21%.

On to `Cn1nc(C2CCCN(C(=O)Cc3ccsc3)C2)c2nccnc21` (stereo unspecified), for which the cytotoxicity at 10 µM amounted to 4.68%.

Turning to `Cc1cccc2cc(CNCCCN3CCOCC3)c(=O)[nH]c12`, the cytotoxicity at 10 µM turned out to be 0.127%.

For the compound `Cc1nc(CN2CCCC(NCc3sccc3C)C2)no1` (stereo unspecified), the cytotoxicity at 10 µM was -2.85%.

On to `CC(C)Oc1ccc(CNC(=O)NCC(C)(C)C(N)=O)cc1F`, for which the cytotoxicity at 10 µM is -24.8%.

As to `CC(=O)N1CCC(NC(=O)N2CCN(c3cnccn3)CC2)CC1`, the cytotoxicity at 10 µM amounted to 6.47%.

As for `CCOc1ccc2c(c1)CN(Cc1nc3c(cnn3C)c(=O)[nH]1)CC2`, the cytotoxicity at 10 µM is -0.373%.

In the case of `Cc1ccc(-c2noc(CN3CCCC(Cn4cncn4)C3)n2)cc1` (stereo unspecified), the cytotoxicity at 10 µM was -7.12%.

Consider `CN(CC(=O)N1CCCC1Cn1cccn1)Cc1ccccc1` (stereo unspecified), for which the cytotoxicity at 10 µM was -2.12%.

With `COc1cc(C)sc1C(=O)N1CCCC(n2nc(C)nc2C)C1` (stereo unspecified), the cytotoxicity at 10 µM was -13.6%.

As for `CC(NCc1ccccc1Cl)c1ccc(OCC(=O)NC2CC2)cc1` (stereo unspecified), the cytotoxicity at 10 µM is -12.7%.

In the case of `O=C(O)c1cc(S(=O)(=O)Nc2ccc(F)c(Cl)c2)cc2c1OCCO2`, the cytotoxicity at 10 µM was -2.33%.

Regarding `CCc1noc(CN2CCN(CC(O)c3ccccc3)CC2)n1` (stereo unspecified), the cytotoxicity at 10 µM worked out at 1.19%.

In the case of `O=c1[nH]c(CN2CCOC(Cn3cccn3)C2)nc2ccccc12` (stereo unspecified), the cytotoxicity at 10 µM was -2.32%.

For `O=C(Cc1noc2ccccc12)N1CCCC1c1noc(C2CC2)n1` (stereo unspecified), the cytotoxicity at 10 µM came out at 61.5%.

In the case of `Cc1cnn(CC2CCCN2C(=O)c2cnc3n[nH]c(C)c3c2)c1` (stereo unspecified), the cytotoxicity at 10 µM is 8.73%.

Turning to `CC(C)c1nnc2n1CCN(C(=O)c1ccc(CN(C)C)cc1)C2`, the cytotoxicity at 10 µM was found to be 5.2%.

As for `Cc1nnc(N2CCC(CN(C)C(C)C)CC2)c(C#N)c1C`, the cytotoxicity at 10 µM was determined as 3.63%.

As for `Cc1cccc(CN2Cc3[nH]nc(COCC4CC4)c3C2)n1`, the cytotoxicity at 10 µM was 3.79%.

With `CCOCC1CN(c2ccc(C)nn2)Cc2cnn(CC)c21` (stereo unspecified), the cytotoxicity at 10 µM was 9.41%.

Turning to `COc1ccc(CNC(C)c2ccccc2Cl)c(OC)c1OC` (stereo unspecified), the cytotoxicity at 10 µM turned out to be 8.01%.

On to `O=C(c1ccccc1)N1CCO[C@@H]2CN(c3ncccn3)C[C@@H]2C1`, for which the cytotoxicity at 10 µM is -6.63%.

Take `CN(C)c1ncc(C2Nc3cc(Cl)ccc3C3=NCCCN32)cn1` (stereo unspecified): the cytotoxicity at 10 µM was -32%.

For the compound `c1cnc(NCc2cncc3c2CCN(CC2CC2)C3)nc1`, the cytotoxicity at 10 µM was -101%.

For `Cn1cnc2c(-c3cccnc3)nc(C3CCNCC3)cc21`, the cytotoxicity at 10 µM is -99.9%.

As for `c1cc(COC[C@]23COC[C@H]2CN(CC2CCC2)C3)ccn1`, the cytotoxicity at 10 µM is -77.1%.

Take `Cn1cc(C2CC(=O)NC23CCN(CC2CC2)CC3)cn1` (stereo unspecified): the cytotoxicity at 10 µM is -7.28%.

As for `Cc1noc([C@]23COC[C@H]2CN(Cc2cc(C)on2)C3)n1`, the cytotoxicity at 10 µM turned out to be 0.841%.

Take `COCCN1C(=O)CCC12CCCN(Cc1nccs1)CC2` (stereo unspecified): the cytotoxicity at 10 µM is -85.1%.

For `O=C(N[C@H]1CN(Cc2ccsc2)[C@@H]2CCCO[C@H]12)C1CC1`, the cytotoxicity at 10 µM was 4.62%.

Consider `Cc1ccc(N2CCN(C)c3ncccc3C2)nn1`, for which the cytotoxicity at 10 µM was -3.77%.

Take `c1ccc(NC[C@@H]2CCC[C@@H]3CN(c4ncccn4)C[C@@H]32)nc1`: the cytotoxicity at 10 µM is -106%.

For the compound `c1ccc(CN2C[C@@H]3COC[C@]3(COCc3ccncc3)C2)nc1`, the cytotoxicity at 10 µM was -76.1%.

Take `O=C(Nc1ccccc1)N1C2CCC(O)(CC2)C1CN1CCOCC1` (stereo unspecified): the cytotoxicity at 10 µM stood at 10%.

Take `CCCN1C[C@@H]2CC[C@H]1CN(Cc1cccc(-n3cccn3)c1)C2`: the cytotoxicity at 10 µM is -1.69%.
